The source of these data is ChEMBL document CHEMBL1155126, “2-N-Methyl modifications and SAR studies of manzamine A” (Bioorg Med Chem, 2008).

Values after ≈ are worked out from the molar mass of the structure shown. Active and inactive are the calls of the source. The calls are words filed in the database; no cut-off is given here. Bounds are passed on as bounds.

A word on the IC50: it is the concentration that gives 50% inhibition. The MIC is the least concentration at which growth counts as inhibited. As usually defined, the MBC is the lowest tested concentration that kills the bacteria rather than only halting them.

A short description of series [1]: Selectivity index, ratio of IC50 for african green monkey (Cercopithecus aethiops) Vero cells to IC50 for chloroquine-sensitive Plasmodium falciparum D6. The series is classed as toxicity, cell-based. Particulars: read-out: Ratio IC50. The gist of the method: (§1)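 Ratio of Vero IC50 (neutral red, 48 h exposure) to P. falciparum IC50 from the 72 h LDH assay on the matching strain (W2 or D6).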

The subject of series [2] is Candida albicans. In words: Antimicrobial activity against Candida albicans ATCC 90028 at 91 uM. Format: functional, organism-based.
The subject of a further series is Aspergillus fumigatus. The experiment in a line: Antimicrobial activity against Aspergillus fumigatus ATCC 90906. The series is classed as functional, organism-based. Put shortly: (§2)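 Modified CLSI broth microdilution; M. intracellulare by a modified Franzblau method. Samples were serially diluted in 20% DMSO/saline and tested in duplicate. Inocula were set by OD630 in broth. Growth was read before and after incubation at 630 nm, or by fluorescence 544ex/590em for A. fumigatus and M. intracellulare. MIC is the lowest concentration with no detectable growth; MFC/MBC is the lowest concentration giving no growth after 5 µL is subcultured to agar.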

Series [3] has as its system Cryptococcus neoformans. The experiment in a line: Antimicrobial activity against Cryptococcus neoformans ATCC 90113. Format: functional, organism-based. Put shortly: (§3)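 Broth microdilution following modified CLSI methods; M. intracellulare by a modified Franzblau method. Samples serially diluted in 20% DMSO/saline and plated in duplicate. Inocula set by OD630 of suspensions in incubation broth. Growth read at 630 nm, or fluorescence 544ex/590em for M. intracellulare, before and after incubation. MIC is the lowest concentration with no detectable growth. MFC/MBC comes from subculturing clear wells onto agar.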

For series [4], the system named is Staphylococcus aureus. The experiment in a line: Antimicrobial activity against methicillin-resistant Staphylococcus aureus ATCC 43300. Format: functional, organism-based. Put shortly:
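Modified CLSI broth microdilution; M. intracellulare by a modified Franzblau method. Samples were serially diluted in 20% DMSO/saline and tested in duplicate. Inocula were set by OD630 in broth. MIC is the lowest concentration with no detectable growth; MFC/MBC is the lowest concentration giving no growth after 5 µL is subcultured to agar.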

The test system of series [5] is Plasmodium falciparum. The experiment in a line: Antimalarial activity after 72 hrs against chloroquine-resistant Plasmodium falciparum W2 as LDH activity. Format: functional, organism-based. The following applies: W2, 72 h. Put shortly: (§4)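 D6 or W2 parasitised red cells (2% parasitemia, 2% hematocrit) in RPMI 1640 with 10% human serum and 60 µg/mL amikacin, added to serially diluted samples. Cultures were gassed with 90% N2/5% O2/5% CO2 and held 72 h at 37 °C. Parasite LDH was read with Malstat reagent plus NBT/PES, stopped with 5% acetic acid, at 650 nm.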

The next series concerns Escherichia coli. In words: Antimicrobial activity against Escherichia coli ATCC 35218. Format: functional, organism-based. The gist of the method: as §2
The test system of series [6] is Candida albicans. In words: Antimicrobial activity against Candida albicans ATCC 90028. Format: functional, organism-based. The gist of the method:
as §2

The next series relates to Pseudomonas aeruginosa. The experiment in a line: Antimicrobial activity against Pseudomonas aeruginosa ATCC 27853. The series is classed as functional, organism-based. The gist of the method:
as §2

In series [7] the test system is Vero. In words: Cytotoxicity against african green monkey Vero cells after 48 hrs by neutral red assay. Particulars: Chlorocebus sabaeus. Format: cell-based. Put shortly:
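Vero monkey kidney fibroblasts were seeded at 25,000 cells/well and grown 24 h. Samples at graded concentrations were then added for 48 h. Viable cells were counted by neutral red uptake, and IC50 was taken from dose-response curves, with doxorubicin as positive control.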

A short description of series [8]: Selectivity index, ratio of IC50 for african green monkey (Cercopithecus aethiops) Vero cells to IC50 for chloroquine-resistant Plasmodium falciparum W2. The series is classed as toxicity, cell-based. The following applies: read-out: Ratio IC50. Put shortly:
as §1

Series [9] concerns Plasmodium falciparum. In words: Antimalarial activity after 72 hrs against chloroquine-sensitive Plasmodium falciparum D6 as LDH activity. Particulars: D6, 72 h. Format: functional, organism-based. The gist of the method:
as §4

The test system of series [10] is Mycobacterium intracellulare. In words: Antimicrobial activity against Mycobacterium intracellular ATCC 23068. The series is classed as functional, organism-based. The gist of the method:
as §3

In series [11] the test system is Staphylococcus aureus. The experiment in a line: Antimicrobial activity against methicillin-resistant Staphylococcus aureus ATCC 43300 at 91 uM. The series is classed as functional, organism-based.
For series [12], the system named is Cryptococcus neoformans. The experiment in a line: Antimicrobial activity against Cryptococcus neoformans ATCC 90113.
Series [13] has as its system Cryptococcus neoformans. In words: Antimicrobial activity against Cryptococcus neoformans ATCC 90113 at 89 uM. The series is classed as functional, organism-based.
Series [14] relates to Plasmodium falciparum. The experiment in a line: Antimalarial activity after 72 hrs against chloroquine-resistant Plasmodium falciparum W2 at 8 uM as LDH activity. The series is classed as functional, organism-based.
Series [15] concerns Plasmodium falciparum. The experiment in a line: Antimalarial activity after 72 hrs against chloroquine-sensitive Plasmodium falciparum D6 at 8 uM as LDH activity. Format: functional, organism-based.
Series [16] relates to Vero. The experiment in a line: Cytotoxicity against african green monkey Vero cells at 17 uM after 48 hrs by neutral red assay. Particulars: chlorocebus sabaeus. The series is classed as cell-based. The gist of the method: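 Vero cells seeded at 25,000 cells/well and incubated 24 h. Samples added at a range of concentrations, top concentration 17 µM, then incubated a further 48 h. Viable cells measured by Neutral Red uptake. IC50 taken from dose-response curves; doxorubicin positive control.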

The test system of series [17] is Mycobacterium intracellulare. In words: Antimicrobial activity against Mycobacterium intracellular ATCC 23068 at 89 uM. Format: functional, organism-based.
Series [18] has as its system Staphylococcus aureus. In words: Antimicrobial activity against methicillin-resistant Staphylococcus aureus ATCC 43300 at 89 uM. The series is classed as functional, organism-based.
Series [19] has as its system Candida albicans. The experiment in a line: Antimicrobial activity against Candida albicans ATCC 90028 at 89 uM. Format: functional, organism-based.
Series [20] deals with Staphylococcus aureus. The experiment in a line: Antimicrobial activity against methicillin-resistant Staphylococcus aureus ATCC 43300 at 3.0 uM. Format: functional, organism-based.
Series [21] deals with Hepatitis C virus. In words: Antiviral activity against HCV in Huh7 cells at 10 uM by replicon assay. The series is classed as functional, Hepacivirus hominis, Huh-7. Put shortly: (§5)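 HCV replicon in Huh-7 cells. Compound tested at 10 µM in triplicate, added immediately after seeding. HCV RNA and rRNA measured as ΔCt values and reported as % inhibition of each.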
Series [22] relates to Hepatitis C virus. In words: Antiviral activity against HCV at 10 uM. Format: functional, Hepacivirus hominis. The gist of the method:
as §5

For series [23], the system named is Candida albicans. The experiment in a line: Antimicrobial activity against Candida albicans ATCC 90028 at 87 uM. Format: functional, organism-based.
The subject of series [24] is Staphylococcus aureus. The experiment in a line: Antimicrobial activity against methicillin-resistant Staphylococcus aureus ATCC 43300 at 87 uM. The series is classed as functional, organism-based.
The subject of series [25] is Mycobacterium intracellulare. The experiment in a line: Antimicrobial activity against Mycobacterium intracellular ATCC 23068 at 87 uM. Format: functional, organism-based.

Regarding `O[C@]12C=C(c3nccc4c3[nH]c3ccccc34)[C@@H]3CCN(CCCC/C=C\CC1)C[C@@]31C[C@@H]3/C=C\CCCCN3[C@H]12` [MANZAMINE A], the figures for the selectivity ratio in series [1] and in series [8] were 29.4 and 25.2, respectively. Also, the outcome in the series on Candida albicans [2], in the series on Aspergillus fumigatus, in the series with Escherichia coli, with Pseudomonas aeruginosa and in the series on Staphylococcus aureus [11] was inactive. Also, the IC50 amounted to 2700 nM in the series on Cryptococcus neoformans [3]; 180 nM with Staphylococcus aureus [4]; 20 nM in the series with Plasmodium falciparum [5]; 16400 nM in the series with Candida albicans [6]; 501 nM in the series with Vero [7]; 17 nM with Plasmodium falciparum [9]. In addition, it took 180 nM to reach half-maximal inhibition in series [10] (IC50). In the series with Cryptococcus neoformans [3], the MFC turned out to be 23 µM (≈ 12.6 µg/mL). Also, the MIC against Cryptococcus neoformans [3] was 5.7 µM (≈ 3.13 µg/mL); in series [10], 0.36 µM (≈ 0.198 µg/mL). In addition, in series [10], the MBC worked out at 2.84 µM (≈ 1.56 µg/mL).
Take `C[C@@H]1[C@H](O)[C@@H](C)/C=C/C=C/C=C/C=C/C=C/C=C/C=C/[C@H](O[C@@H]2O[C@H](C)[C@@H](O)[C@H](N)[C@@H]2O)C[C@@H]2O[C@](O)(C[C@@H](O)C[C@@H](O)[C@H](O)CC[C@@H](O)C[C@@H](O)CC(=O)O[C@H]1C)C[C@H](O)[C@H]2C(=O)O` [AMPHOTERICIN B]: half-maximal inhibition in the series on Cryptococcus neoformans [12] (IC50) was put at 800 nM. This molecule also yielded an MFC with Candida albicans [6] of 1.35 µM (≈ 1.25 µg/mL). In the series on Cryptococcus neoformans [13], the MFC was found to be 1.35 µM (≈ 1.25 µg/mL) and inhibition of growth (MIC) required 1.35 µM (≈ 1.25 µg/mL).
As for `Cn1c2ccccc2c2ccnc(C3=C[C@@]4(O)CC/C=C\CCCCN5CCC3[C@]3(C[C@@H]6/C=C\CCCCN6[C@H]34)C5)c21` (some centres undefined) [9N-METHYLMANZAMINE A], the outcome with Plasmodium falciparum [14], in the series with Aspergillus fumigatus, in the series with Plasmodium falciparum [15], in the series on Escherichia coli, in the series on Pseudomonas aeruginosa and in the series on Cryptococcus neoformans [13] was inactive. Also, the outcome (in [17]; with Staphylococcus aureus [18]; with Candida albicans [19]) was inactive. In addition, the Activity entry in the series with Vero [16] is reported as “Non-toxic”.
`O=C(O)c1cn(C2CC2)c2cc(N3CCNCC3)c(F)cc2c1=O` [CIPROFLOXACIN]: inhibition of growth in the series with Staphylococcus aureus [4] (MIC) required 1.5 µM (≈ 0.497 µg/mL). In addition, the result with Staphylococcus aureus [20] was inactive. In series [10], this molecule gave an IC50 of 1100 nM, an MBC of 3 µM (≈ 0.994 µg/mL) and an MIC of 1.5 µM (≈ 0.497 µg/mL).
`C[n+]1ccc2c([nH]c3ccccc32)c1C1=C[C@@]2(O)CC/C=C\CCCCN3CCC1[C@]1(C[C@@H]4/C=C\CCCCN4[C@H]12)C3.O=S(=O)([O-])C(F)(F)F` (some centres undefined): the selectivity ratio in series [1] was greater than 24; in [8], greater than 17.5. In addition, the result in the series on Aspergillus fumigatus, in the series with Escherichia coli, in the series on Pseudomonas aeruginosa, with Cryptococcus neoformans [13] and with Candida albicans [19] was inactive. In addition, the IC50 with Cryptococcus neoformans [3] was 71100 nM; in the series on Staphylococcus aureus [4], 44500 nM; in the series on Plasmodium falciparum [5] it was 1010 nM; in the series on Plasmodium falciparum [9] it was 736 nM; in series [10] it was 17800 nM. For the same molecule, the MBC with Staphylococcus aureus [4] amounted to 89 µM; in series [10] it was 44.5 µM. The MIC against Staphylococcus aureus [4] amounted to 89 µM; in series [10], 44.5 µM. Also, the Activity in the series with Hepatitis C virus [21] was 100%; in the series with Vero [16], “Non-toxic”; with Hepatitis C virus [22] it was 99.87%.
For the molecule `C[C@@H]1CC[C@H]2[C@@H](C)C(=O)O[C@@H]3O[C@@]4(C)CC[C@@H]1[C@]32OO4` [ARTEMISININ], the selectivity ratio in [1] was greater than 2700; in series [8], greater than 3700. In addition, the values for the IC50 in the series with Plasmodium falciparum [5] and in the series with Plasmodium falciparum [9] were 4.5 nM and 6.3 nM, respectively. For the same molecule, the Activity result in the series with Vero [16] is on record as “Non-toxic”.
For the molecule `CO[C@]12C=C(c3c4[nH]c5ccccc5c4cc[n+]3C)C3CCN(CCCC/C=C\CC1)C[C@@]31C[C@@H]3/C=C\CCCCN3[C@H]12.O=S(=O)([O-])C(F)(F)F` (some centres undefined), the outcome with Plasmodium falciparum [14], in the series with Aspergillus fumigatus, with Plasmodium falciparum [15], in the series with Escherichia coli, in the series with Candida albicans [23] and in the series on Staphylococcus aureus [24] was inactive. Also, the outcome (in series [25]; in the series on Pseudomonas aeruginosa) was inactive. Further, the IC50 in the series with Cryptococcus neoformans [3] was determined as 52000 nM. This molecule also registered an MFC against Cryptococcus neoformans [3] of 87 µM. The molecule also showed an MIC against Cryptococcus neoformans [3] of 87 µM. Further, in the series on Vero [16], the Activity result is “Non-toxic”.
Regarding `CCN(CC)CCCC(C)Nc1ccnc2cc(Cl)ccc12` (centres undefined) [CHLOROQUINE], the Activity entry in the series with Vero [16] is “Non-toxic”.
